Screens (PubChem)
Hits are enriched below; roughly 2.6% of the tested compounds scored in any of these assays.
SENP8 block-1 – SENP8 protease inhibitors, primary screen, biochemical, luminescence; inhibition, % at 10 µM; purified SENP8, Z-RLRGG-aminoluciferin cleavage; hit rate 1.2% among 330,000; AID 2540, 2010; Sentrin-specific protease 8 (Homo sapiens), Q96LD8; in the data active means inhibition above about 50%
Target sequence (Q96LD8 whole entry, looked up): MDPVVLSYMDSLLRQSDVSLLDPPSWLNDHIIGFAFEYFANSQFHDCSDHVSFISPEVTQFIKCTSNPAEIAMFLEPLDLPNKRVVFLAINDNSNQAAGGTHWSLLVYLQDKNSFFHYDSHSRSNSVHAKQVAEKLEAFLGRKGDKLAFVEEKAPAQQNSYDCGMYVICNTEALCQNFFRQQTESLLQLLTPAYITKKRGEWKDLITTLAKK
SENP1 inh – human SENP1 catalytic domain inhibitors, primary screen, biochemical, FRET, uHTS | inhibition, % at 10 µM | Sentrin-specific protease 1 (Homo sapiens), Q9P0U3 | AID 624204, 2012 | recombinant SENP1 catalytic domain, CyPet-SUMO1-YPet FRET cleavage | hit rate 0.21% among 360,000;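 active means inhibition at least 30% at 10 µM, raw YFP signal under a set limit, fluorescence ratio 0.5 to 1.5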;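 further: 0% = enzyme with DMSO and 100% = no enzyme wells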
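Material – human SENP1 catalytic domain · Input – SENP1 enzyme, 20 pM final · Compound dosing – single concentration of 10 µM compound, 0.5% DMSO final · Timing – enzyme reaction for 50 min at room temperature, dark · Measured by – FRET fluorescence in CFP and YFP emission channels · Control set – no-enzyme wells low, DMSO-plus-enzyme wells high control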
SENP7 block – SENP7 protease inhibitors, primary screen, biochemical, luminescence, uHTS | inhibition, % at 5 µM | Sentrin-specific protease 7 (Homo sapiens), Q9BQF6 | hit rate 1.5% among 330,000 | recombinant SENP7, Z-RLRGG-aminoluciferin luminescence, 40 min | AID 434973, 2010;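 active means inhibition above about 50% at the single test dose, limit read from the data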;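 further: plate controls were DMSO with enzyme for no effect and no enzyme buffer wells for full effect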
SENP8 block-2 – human SENP8 protease inhibitors, primary screen, biochemical, fluorescence, Nedd8 protein substrate, uHTS; recombinant SENP8; inhibition, % at 20 µM; hit rate 0.64% among 360,000; AID 602440, 2012; in the data active means inhibition mostly above about 40%, no sharp cut-off; inactive means mostly below about 27%
SENP6 block – SENP6 protease inhibitors, primary screen, biochemical, luminescence, uHTS | inhibition, % at 10 µM | AID 2599, 2010 | hit rate 1.8% among 330,000 | Recombinant SENP6 catalytic domain, aminoluciferin luminescence;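 active means inhibition above about 50% at the single tested dose, limit read from the data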;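 further: plate controls were DMSO wells with enzyme for no effect and DMSO wells lacking enzyme for full effect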
Platelet DG rel – inhibitors of platelet dense granule secretion, primary screen, cell-based, MLPCN, human platelets | hit rate 0.22% among 300,000 | human platelet-rich plasma, SFLLRN dense granule ATP release, luminescence | AID 1663, 2009 | inhibition, %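 (compounds screened at 7.5 µM in platelet-rich plasma)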;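 active means mean replicate score, as percent of positive control, at or above 50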
SENP8 conf – SENP8 protease inhibitors, retest, confirmation, biochemical, luminescence, single concentration; shares compounds with SENP7 block; inhibition, % at 12.5 µM; AID 488912, 2010; Recombinant SENP8, Z-RLRGG-aminoluciferin luminescence, 60 min; hit rate 40% among 6,200;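 active means mean inhibition across replicates above about 50%, limit read from the data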
SENP6 conf – SENP6 protease inhibitors, confirmation, biochemical, luminescence, single concentration | shares compounds with SENP7 block | recombinant SENP6, Z-RLRGG-aminoluciferin luminescence | inhibition, % at 12.5 µM | hit rate 58% among 6,200 | AID 488915, 2010
SENP7 conf – SENP7 protease inhibitors, retest, confirmation, biochemical, luminescence, single concentration. shares compounds with SENP7 block. inhibition, % at 12.5 µM. recombinant SENP7, Z-RLRGG-aminoluciferin luminescence, 40 min. hit rate 69% among 6,200
Casp3 SENP sel – caspase-3 protease inhibitors, confirmation, selectivity assay for SENP inhibitor project, biochemical, single concentration; shares compounds with SENP7 block; purified caspase-3, Z-DEVD-aminoluciferin luminescence, 60 min; inhibition, % at 12.5 µM; hit rate 60% among 6,200;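 active means mean inhibition above about 50%, limit read from the data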;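 further: plate controls were enzyme with DMSO for no effect and wells without caspase-3 for full effect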
Target sequence (P42574 28-227 limits assumed): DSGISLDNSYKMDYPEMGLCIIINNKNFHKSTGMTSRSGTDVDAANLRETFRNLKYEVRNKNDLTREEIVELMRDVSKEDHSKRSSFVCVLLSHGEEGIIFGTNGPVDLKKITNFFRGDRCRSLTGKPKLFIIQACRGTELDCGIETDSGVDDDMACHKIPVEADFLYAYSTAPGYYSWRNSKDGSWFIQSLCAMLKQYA
SENP luc ctr – counter-screen for SENP inhibitors: luminescence interference | shares compounds with SENP7 block | Pre-incubated SENP8/Z-RLRGG-aminoluciferin, luciferase luminescence interference | inhibition, % at 12.5 µM | hit rate 39% among 6,200;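 active means mean inhibition above about 50% when retested at one dose, limit read from the data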;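 further: plate controls were DMSO wells with completed reaction for no effect and substrate without enzyme for full effect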
An asterisk follows results filed as active; . = no result shown.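 How the source made its calls, unless noted: active means mean inhibition above about 50% in the one-dose retest (limit read from the data); inactive means the rest.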

SMILES | SENP8 block-1 | SENP1 inh | SENP7 block | SENP8 block-2 | SENP6 block | Platelet DG rel | SENP8 conf | SENP6 conf | SENP7 conf | Casp3 SENP sel | SENP luc ctr
N#C/C(=C(/O)c1ccc([N+](=O)[O-])s1)c1nc2ccccc2[nH]1 | 3 | 9 | 52* | 32 | 20 | 8 | 5 | 8 | 6 | 16 | 5
CCOc1ccc(NC(=O)CSc2nc3ccsc3c(=O)n2CCC(=O)O)cc1 | -1 | 2 | 4 | 9 | -3 | 24 | . | . | . | . | .
COc1cc(/C=N/N=C(\N)c2nonc2N)cc(OC)c1O | -2 | 17 | -8 | 34 | -11 | 16 | . | . | . | . | .
CCNC(=O)C1Cc2cc(S(=O)(=O)N3CCCC3)ccc2N1C(C)=O (stereo not given) | 6 | 0 | -1 | 1 | 9 | 4 | . | . | . | . | .
O=C(Nc1ccccc1C(=O)O)c1cccc(F)c1 | 51* | -1 | 38 | 24 | 75* | -20 | 75* | 70* | 92* | 87* | 75*
COc1cccc(/C=C/c2ccc3cccc(O)c3n2)c1OC | 42 | 2 | 36 | -57 | 58* | 9 | 52* | 40 | 89* | 52* | 30
O=C(NC1CCCC1)C1C(c2ccccc2)=Nc2ccccc2N1C(=O)c1cc(Cl)cc(Cl)c1 (stereo not given) | . | 2 | . | 14 | . | . | . | . | . | . | .
O=c1c2ccccc2oc2ccc(-c3ccc4cc[nH]c4c3)cc12 | 53* | 1 | 62* | -18 | 50* | . | -10 | 4 | 8 | 3 | -2
Cc1occc1C(=O)O/N=C(\N)c1ccccc1 | 91* | -4 | 93* | 11 | 94* | 72* | 94* | 95* | 102* | 98* | 94*
C/C(=N\OC(=O)NC(C)C)c1sc(-c2ccc(Cl)cc2)nc1C | 11 | 1 | 59* | -27 | 35 | 4 | 53* | 60* | 84* | 74* | 51*
O=C(c1ccccc1)c1nnc(-c2ccncc2)o1 | 44 | 3 | 57* | 28 | 58* | -28 | 68* | 64* | 86* | 88* | 57*
CCOc1ccc(C2Nc3cccc4cccc(c34)N2)cc1OC | 2 | 10 | 4 | 24 | -26 | 4 | . | . | . | . | .
O=C(COC(=O)c1cc(S(=O)(=O)N2CCOCC2)ccc1Cl)NCc1ccc2c(c1)OCO2 | 4 | 1 | 5 | 1 | 2 | . | . | . | . | . | .
Cc1ccccc1C(=O)NNC(=O)c1ccc(F)cc1 | 3 | 1 | 8 | 21 | 5 | -3 | . | . | . | . | .
CC1CCCCC1n1c(=S)[nH]c2ccccc2c1=O (stereo not given) | 1 | 0 | -13 | -3 | -4 | -4 | . | . | . | . | .
COc1ccc(-c2nc3ccccc3c(=O)[nH]2)cc1 | 22 | 0 | 61* | 0 | 52* | 10 | 3 | 38 | 77* | 37 | 0
Cc1csc(=O)n1CCC(=O)OC(C)C(=O)NCc1ccccc1 (stereo not given) | 4 | 2 | 3 | 8 | -6 | . | . | . | . | . | .
COc1ccc2oc(C(=O)NCCc3ccccc3)c(C)c2c1 | 84* | -15 | 88* | -201 | 90* | 1 | 93* | 92* | 100* | 86* | 72*
